Calls of active or inactive are those of the source. No cut-off for these calls is given here.
Tests used:
[1] = target: T1, Cannabinoid receptor 1 (Homo sapiens, UniProt P21554); test: biochemical; assay type: cell-based, HEK293
[2] = Volume of distribution in Beagle dog at 0.5 mg/kg, iv; assay type: ADME, organism-based, Canis lupus familiaris; design: dose 0.5 mg/kg, route intravenous; details: in vivo, read-out: Vdss
Procedure, shortened: (§1)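 Male beagle dogs, 0.5 mg/kg iv. Vehicle: 6.7% EtOH/60% CD/33.3% PEG 400 or Transcutol P, depending on compound; amorphous solid used for iv. Plasma levels by LC-MS/MS after protein precipitation.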

[3] = Half life in Beagle dog at 0.5 mg/kg, iv; assay type: ADME, organism-based, Canis lupus familiaris; design: dose 0.5 mg/kg, route intravenous; details: in vivo
Procedure, shortened: as §1

[4] = Bioavailability in Sprague-Dawley rat at 1 mg/kg, iv; assay type: ADME, organism-based; details: in vivo
Procedure, shortened: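 Male Sprague-Dawley rats: iv dosing 1 mg/kg via jugular cannula (20% EtOH/80% CD or Transcutol P/CD); oral dosing of crystalline solid in 0.5% methylcellulose. Plasma by LC-MS/MS after protein precipitation.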

[5] = Volume of distribution in Sprague-Dawley rat at 1 mg/kg, iv; assay type: ADME, organism-based; design: dose 1 mg/kg, route intravenous; details: in vivo, read-out: Vdss
Procedure, shortened: (§2)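 Male Sprague-Dawley rats, 1 mg/kg iv via jugular vein cannula, amorphous solid in 20% EtOH/80% CD or Transcutol P/CD depending on compound. Plasma levels by LC-MS/MS after protein precipitation.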

[6] = tested on: Rattus norvegicus; test: Anorectic activity assessed in a fasting-induced re-feeding model in Sprague-Dawley rat at 1 mg/kg, po relative to control; assay type: functional
Procedure, shortened: (§3)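 Male CD rats fasted overnight, dosed orally the next morning with suspension in 0.5% methylcellulose. Food returned 0.5 h after dosing; cumulative intake measured 1.5 h later, expressed as % change versus vehicle-treated controls.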

[7] = tested on: Mus musculus; test: Ability to reverse CP-55940-stimulated responses in mice at 1 mg/kg, sc; assay type: functional, organism-based; design: dose 1 mg/kg
Procedure, shortened: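 Mouse challenge assay from the 'tetrad': reversal of CP-55940-stimulated analgesia and hypothermia, test agent given sc.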

[8] = Plasma clearance in Beagle dog at 0.5 mg/kg, iv; assay type: ADME, organism-based, Canis lupus familiaris; design: dose 0.5 mg/kg, route intravenous
Procedure, shortened: as §1

[9] = target: Cannabinoid receptor 2 (Homo sapiens, UniProt P34972); test: Binding affinity to human CB2 receptor expressed in CHOK1 cells; assay type: cell-based, CHO-K1
Cannabinoid receptor 2, sequence (P34972 whole entry): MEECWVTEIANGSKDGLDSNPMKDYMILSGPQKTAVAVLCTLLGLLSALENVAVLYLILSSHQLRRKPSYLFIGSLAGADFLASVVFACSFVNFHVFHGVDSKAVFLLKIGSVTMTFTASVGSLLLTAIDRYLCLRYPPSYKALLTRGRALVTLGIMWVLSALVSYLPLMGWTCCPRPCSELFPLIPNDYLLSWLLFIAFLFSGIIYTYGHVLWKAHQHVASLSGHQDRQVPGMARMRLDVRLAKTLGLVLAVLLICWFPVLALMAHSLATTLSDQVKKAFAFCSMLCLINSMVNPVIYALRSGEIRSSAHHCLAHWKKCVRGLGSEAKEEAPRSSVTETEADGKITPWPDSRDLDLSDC

[10] = Half life in Sprague-Dawley rat at 1 mg/kg, iv; assay type: ADME, organism-based; design: dose 1 mg/kg, route intravenous; details: in vivo
Procedure, shortened: as §2

[11] = Plasma clearance in Sprague-Dawley rat at 1 mg/kg, iv; assay type: ADME, organism-based; design: dose 1 mg/kg, route intravenous
Procedure, shortened: as §2

[12] = tested on: Rattus norvegicus; test: Anorectic activity assessed in a fasting-induced re-feeding model in Sprague-Dawley rat at 10 mg/kg, po relative to control; assay type: functional
Procedure, shortened: as §3

[13] = tested on: Rattus norvegicus; test: Anorectic activity assessed in a fasting-induced re-feeding model in Sprague-Dawley rat at 3 mg/kg, po relative to control; assay type: functional
Procedure, shortened: as §3

[14] = tested on: Rattus norvegicus; test: Anorectic activity assessed in a fasting-induced re-feeding model in Sprague-Dawley rat at 0.3 mg/kg, po relative to control; assay type: functional
Procedure, shortened: as §3

[15] = target: T1, Cannabinoid receptor 1; test: Functional activity at human CB1 receptor transfected in CHOK1 cells by [35SGTP]gammaS assay; assay type: cell-based, CHO-K1

T1 sequence (P21554 whole entry): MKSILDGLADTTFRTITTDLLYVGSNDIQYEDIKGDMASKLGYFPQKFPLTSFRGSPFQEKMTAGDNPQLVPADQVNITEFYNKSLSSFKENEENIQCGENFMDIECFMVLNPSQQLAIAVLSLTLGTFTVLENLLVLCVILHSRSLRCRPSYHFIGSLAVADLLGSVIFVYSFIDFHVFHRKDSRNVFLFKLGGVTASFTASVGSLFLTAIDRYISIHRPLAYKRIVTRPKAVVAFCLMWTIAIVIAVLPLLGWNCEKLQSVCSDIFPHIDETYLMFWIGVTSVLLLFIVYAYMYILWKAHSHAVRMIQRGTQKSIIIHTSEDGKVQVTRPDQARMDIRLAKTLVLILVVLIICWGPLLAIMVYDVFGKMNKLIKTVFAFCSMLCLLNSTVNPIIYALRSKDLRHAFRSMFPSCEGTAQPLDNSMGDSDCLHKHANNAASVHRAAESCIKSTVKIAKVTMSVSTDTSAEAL

SMILES | Ki [1] | Ki [9] | Ki [15] | also measured
CC(C)n1cnc2c(-c3ccc(Cl)cc3)n(-c3ccccc3Cl)nc2c1=O | 21 nM |  |  | 
Cc1nc2c(-c3ccc(Cl)cc3)n(-c3ccccc3Cl)nc2c(=O)n1CC(F)(F)F |  | > 10000 nM |  | Vd [2]: 17 L/kg; half-life [3]: 39 h; bioavailability [4]: 7%; Vd [5]: 7.7 L/kg; Activity [6]: -35%; Activity [7]: Active; clearance [8]: 10 mL/min/kg; half-life [10]: 4.7 h; clearance [11]: 32 mL/min/kg; Activity [12]: -59%; Activity [13]: -42%
O=c1c2nn(-c3ccccc3Cl)c(-c3ccc(Cl)cc3)c2ncn1CC(F)(F)F |  | > 10000 nM |  | Vd [2]: 10 L/kg; half-life [3]: 223 h; bioavailability [4]: 62%; Activity [14]: -23%; Vd [5]: 9.2 L/kg; Activity [6]: -32%; Activity [7]: Active; clearance [8]: 0.54 mL/min/kg; half-life [10]: 2.6 h; clearance [11]: 45 mL/min/kg; Activity [13]: -78%
O=c1c2nn(-c3ccccc3Cl)c(-c3ccc(Cl)cc3)c2ccn1CC(F)(F)F | 1 nM | > 10000 nM | 1 nM | 
CCC(CC)n1cnc2c(-c3ccc(Cl)cc3)n(-c3ccccc3Cl)nc2c1=O | 26 nM |  |  | 
CCc1nc2c(-c3ccc(Cl)cc3)n(-c3ccccc3Cl)nc2c(=O)n1CC(F)(F)F | 1 nM | > 10000 nM | 3 nM | 
O=c1c2nn(-c3ccccc3Cl)c(-c3ccc(Cl)cc3)c2ncn1Cc1ccccc1 |  | > 10000 nM |  | 
O=c1c2nn(-c3ccccc3Cl)c(-c3ccc(Cl)cc3)c2ncn1N1CCCCC1 | 12 nM | > 10000 nM | 20 nM | 

The next lines start with results.

Ki [1] | Ki [9] | Ki [15] | SMILES | also measured
 | > 10000 nM |  | CCCn1cnc2c(-c3ccc(Cl)cc3)n(-c3ccccc3Cl)nc2c1=O | 
 | > 10000 nM |  | CCn1cnc2c(-c3ccc(Cl)cc3)n(-c3ccccc3Cl)nc2c1=O | 
 | > 10000 nM |  | O=c1c2nn(-c3ccccc3Cl)c(-c3ccc(Cl)cc3)c2ncn1CC(F)F | 
1 nM | > 10000 nM | 1 nM | O=c1c2nc(-c3ccccc3Cl)n(-c3ccc(Cl)cc3)c2ncn1CC(F)(F)F | 
28 nM | > 10000 nM |  | O=c1c2nn(-c3ccc(Cl)cc3)c(-c3ccccc3Cl)c2ncn1CC(F)(F)F | 
38 nM | > 10000 nM |  | O=c1c2nn(-c3ccc(Cl)cc3)c(-c3ccccc3Cl)c2ncn1C1CCCCC1 | 
6 nM | > 10000 nM | 13 nM | CC(C)c1nc2c(-c3ccc(Cl)cc3)n(-c3ccccc3Cl)nc2c(=O)n1CC(F)(F)F | 
8 nM | > 10000 nM | 4 nM | O=c1c2nn(-c3ccccc3Cl)c(-c3ccc(Cl)cc3)c2cnn1CC(F)(F)F | 
 | > 10000 nM |  | O=c1c2nn(-c3ccccc3Cl)c(-c3ccc(Cl)cc3)c2ncn1CCF | 
20 nM | > 10000 nM |  | O=c1c2nn(-c3ccccc3Cl)c(-c3ccc(Cl)cc3)c2ncn1C1CCCCC1 | 
 | > 10000 nM |  | O=c1c2nn(-c3ccccc3Cl)c(-c3ccc(Cl)cc3)c2ncn1CCC(F)(F)F | 
 | > 10000 nM |  | CC(F)(F)Cn1cnc2c(-c3ccc(Cl)cc3)n(-c3ccccc3Cl)nc2c1=O | 

From ChEMBL document CHEMBL1149436, “New bicyclic cannabinoid receptor-1 (CB1-R) antagonists” (Bioorg Med Chem Lett, 2006)
